Reference: ChEMBL document CHEMBL1136796 (J Med Chem, 2003)
Values belong to the molecule of their own block, whether it stands above or below them.

Assays:
Tubulin [1] = biological target: T1, Tubulin (Sus scrofa, UniProt P02554+P02550); test: In vitro inhibition of maximum porcine tubulin assembly rate after 20 min at 37 degrees C; type: functional
K562 = test: In vitro inhibitory concentration against human chronic myelogenous leukemia K562 cell growth; type: functional, cell-based
SF-268 [2] = test: Tested for induction of cellular death in Human ZNS SF-268 tumor cell line in Propidium Iodide Monolayer Assay; type: functional, cell-based
Method in brief: (§1)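 Propidium iodide monolayer assay: cells seeded at 1 × 10^5 or 5 × 10^4 cells/mL, 24 h recovery, drug in triplicate for 3–6 days by doubling time; PI 25 μg/mL added, fluorescence (ex 530/em 620 nm) read before and after freezing at −18 °C for 24 h; viable cells from the difference; % T/C versus concentration.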

MAXF401 cell line = test: Tested for induction of cellular death in Human breast 401NL tumor cell line in Propidium Iodide Monolayer Assay; type: functional, cell-based; method in brief: as §1
NCI-H460 [3] = test: Tested for induction of cellular death in Human lung H-460 tumor cell line in Propidium Iodide Monolayer Assay; type: functional, cell-based; method in brief: as §1
MCF7 = test: Tested for induction of cellular death in Human breast MCF-7 tumor cell line in Propidium Iodide Monolayer Assay; type: functional, cell-based; method in brief: as §1
RXF 944 = test: Tested for induction of cellular death in Human renal RXF 944L tumor cell line in Propidium Iodide Monolayer Assay; type: functional, cell-based; method in brief: as §1
LXFL 529 = test: Tested for induction of cellular death in Human lung LXF 529L tumor cell line in Propidium Iodide Monolayer Assay; type: functional, cell-based; method in brief: as §1
Sus scrofa = organism: Sus scrofa; test: In vitro inhibitory concentration against tubulin assembly; type: functional
[4] = tested on: Lung LXF 629L tumor cell line; test: Tested for induction of cellular death in Human lung LXF 629L tumor cell line in Propidium Iodide Monolayer Assay; type: functional, cell-based; method in brief: as §1
RKO [5] = test: Cytotoxic activity against human colon adenocarcinoma RKO cells without ectopic inducible expression of cyclin-dependent kinase inhibitor p27kip1; type: functional, cell-based
SF-268 [6] = test: Cytotoxic activity against cellular metabolic activity of Glioma SF-268 tumor cell line using XTT proliferation assay after incubation with the compound for 48 h; type: functional, cell-based; conditions: Homo sapiens, SF-268, 48 h
LT12 tumor cell line [7] = test: Antiproliferative activity against LT12 tumor cell line; type: functional, cell-based; conditions: Rattus norvegicus
NCI-H460 [8] = test: Cytotoxic activity against cellular metabolic activity of Lung NCI-H460 tumor cell line using XTT proliferation assay after incubation with the compound for 48 h; type: functional, cell-based; conditions: Homo sapiens, NCI-H460, 48 h
Method in brief: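 NCI-H460 human lung tumor cells seeded at 1 × 10^3 cells/well in microtiter plates and exposed to a range of compound concentrations for 48 h. Proliferation read as cellular metabolic activity by XTT. At least two replicates (n = 2); IC50 obtained from dose–response curves by nonlinear regression.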

SK-OV-3 = test: Cytotoxic activity against cellular metabolic activity of Ovary SKOV3 tumor cell line using XTT proliferation assay after incubation with the compound for 48 h; type: functional, cell-based; conditions: Homo sapiens, SK-OV-3, 48 h
Tubulin [9] = biological target: T1, Tubulin; test: In vitro inhibitory concentration required to displace [3H]colchicine from its binding site on tubulin; type: protein assay
L1210 [10] = test: Antiproliferative activity against L1210 tumor cell line; type: functional, cell-based; conditions: Mus musculus
LT12 tumor cell line [11] = test: Antiproliferative activity against LT12 phenotype LT12 MDR tumor cell line; type: functional, cell-based; conditions: Rattus norvegicus
P388 (Mus musculus) = test: Antiproliferative activity against P388 tumor cell line
L1210 [12] = test: Antiproliferative activity against L1210 phenotype L1210 VCR tumor cell line; type: functional, cell-based; conditions: Mus musculus
RKO [13] = test: Cytotoxic activity against human colon adenocarcinoma RKO cells with ectopic inducible expression of cyclin-dependent kinase inhibitor p27kip1; type: functional, cell-based
HeLa (Homo sapiens) = test: Effective concentration required to arrest propidium iodide stained KB/HeLa cells in G2/M phase
KB = test: Cytotoxic activity against cellular metabolic activity of Cervix KB/HeLa tumor cell line using XTT proliferation assay after incubation with the compound for 48 h; type: functional, cell-based; conditions: Homo sapiens
P388/ADR = test: Antiproliferative activity against P388 phenotype P388 ADR tumor cell line; type: functional, cell-based; conditions: Mus musculus

SMILES: COc1ccc(CC2c3ccccc3C(=O)c3ccccc32)cc1O
IC50 (Tubulin [1]): 2.3 µM
IC50 (K562): 7 µM

SMILES: COC(=O)c1cc(C=C2c3ccccc3C(=O)c3ccccc32)ccc1O
IC50 (Tubulin [1]): > 10 µM
IC50 (K562): 1.4 µM

SMILES: O=C1c2ccccc2C(=Cc2cc(Cl)cc(Cl)c2)c2ccccc21
IC50 (Tubulin [1]): > 10 µM
IC50 (K562): 6 µM

SMILES: O=C1c2ccccc2C(=Cc2ccccc2)c2ccccc21
IC50 (Tubulin [1]): 4.4 µM
IC50 (K562): 2 µM

SMILES: COc1ccc(CC2c3ccccc3C(=O)c3ccccc32)cc1
IC50 (Tubulin [1]): 2.6 µM
IC50 (K562): 25 µM

SMILES: O=C1c2ccccc2C(=Cc2ccc([N+](=O)[O-])cc2)c2ccccc21
IC50 (K562): 3 µM

SMILES: COc1ccc(CC2c3ccccc3C(=O)c3ccccc32)cc1OC(=O)c1ccccc1
IC50 (Tubulin [1]): > 10 µM

SMILES: O=C1c2ccccc2C(=Cc2ccc(C(F)(F)F)cc2)c2ccccc21
IC50 (K562): > 20 µM

SMILES: COc1cc(C=C2c3ccccc3C(=O)c3ccccc32)cc(OC)c1OC
IC50 (Tubulin [1]): 10 µM
IC50 (K562): 4 µM

SMILES: COc1cc(CC2c3ccccc3C(=O)c3ccccc32)cc(OC)c1
IC50 (Tubulin [1]): 10 µM

SMILES: COC(=O)Nc1nc2cc(C(=O)c3cccs3)ccc2[nH]1 [NOCODAZOLE]
IC50 (RKO [5]): 0.11 µM
IC50 (SF-268 [6]): 0.3 µM
IC50 (LT12 tumor cell line [7]): 0.3 µM
IC50 (NCI-H460 [8]): 0.15 µM
IC50 (SK-OV-3): 0.17 µM
IC50 (L1210 [10]): 0.06 µM
IC50 (LT12 tumor cell line [11]): 0.05 µM
IC50 (P388 (Mus musculus)): 0.07 µM
IC50 (L1210 [12]): 0.07 µM
IC50 (RKO [13]): > 10 µM
EC50 (HeLa (Homo sapiens)): 0.082 µM
IC50 (KB): 0.14 µM
IC50 (P388/ADR): 0.05 µM

Second part, led by results:

IC50 (Tubulin [1]): 0.76 µM
IC50 (Sus scrofa): < 1 µM
IC50 (K562): 0.06 µM
SMILES: COc1ccc(C=C2c3ccccc3C(=O)c3ccccc32)cc1
IC50 (SF-268 [2]): 0.89 µM
IC50 (MAXF401 cell line): 0.3 µM
IC50 (NCI-H460 [3]): 0.5 µM
IC50 (MCF7): 0.56 µM
IC50 (RXF 944): 0.7 µM
IC50 (LXFL 529): 0.26 µM
IC50 [4]: 0.13 µM

IC50 (Tubulin [1]): 0.48 µM
IC50 (K562): 0.16 µM
SMILES: O=C1c2ccccc2C(=Cc2cc(Br)c(O)c(Br)c2)c2ccccc21

IC50 (K562): 0.01 µM
SMILES: COc1cccc2c1C(=O)c1c(O)c3c(c(O)c1C2=O)C[C@@](O)(C(=O)CO)C[C@@H]3O[C@H]1C[C@H](N)[C@H](O)[C@H](C)O1 [DOXORUBICIN]
IC50 (MAXF401 cell line): 0.01 µM
IC50 (NCI-H460 [3]): 1.72 µM
IC50 (RXF 944): 0.06 µM
IC50 (LXFL 529): 0.03 µM
IC50 [4]: 0.07 µM

IC50 (Tubulin [1]): 2.5 µM
IC50 (K562): 0.8 µM
SMILES: O=C1c2ccccc2C(=Cc2ccc(O)cc2)c2ccccc21

IC50 (LT12 tumor cell line [7]): 0.12 µM
IC50 (Tubulin [1]): 0.43 µM
IC50 (Tubulin [9]): 0.22 µM
IC50 (L1210 [10]): 0.05 µM
IC50 (LT12 tumor cell line [11]): 0.09 µM
IC50 (Sus scrofa): 0.43 µM
IC50 (P388 (Mus musculus)): 0.08 µM
IC50 (L1210 [12]): 0.07 µM
EC50 (HeLa (Homo sapiens)): 0.234 µM
IC50 (K562): 0.25 µM
IC50 (P388/ADR): 0.11 µM
SMILES: COc1ccc(C=C2c3ccccc3C(=O)c3ccccc32)c(OC)c1O
IC50 (RKO [5]): 0.05 µM
IC50 (SF-268 [6]): 0.06 µM
IC50 (SF-268 [2]): 0.04 µM
IC50 (MAXF401 cell line): < 0.01 µM
IC50 (NCI-H460 [3]): 0.15 µM
IC50 (MCF7): 1.85 µM
IC50 (NCI-H460 [8]): 0.06 µM
IC50 (RXF 944): < 0.01 µM
IC50 (SK-OV-3): 0.06 µM
IC50 (LXFL 529): 0.07 µM
IC50 (RKO [13]): > 9 µM
IC50 (KB): 0.05 µM
IC50 [4]: 0.05 µM

IC50 (Tubulin [1]): 0.63 µM
IC50 (Sus scrofa): < 1 µM
IC50 (K562): 0.17 µM
SMILES: COc1cc(C=C2c3ccccc3C(=O)c3ccccc32)cc(OC)c1O
IC50 (SF-268 [2]): 0.62 µM
IC50 (MAXF401 cell line): 0.24 µM
IC50 (NCI-H460 [3]): 3.09 µM
IC50 (MCF7): 4.13 µM
IC50 (RXF 944): 0.15 µM
IC50 (LXFL 529): 7.49 µM
IC50 [4]: 0.72 µM

IC50 (Tubulin [1]): 1.8 µM
IC50 (K562): 0.06 µM
SMILES: O=C1c2ccccc2C(=Cc2ccc(O)c(O)c2)c2ccccc21
IC50 (SF-268 [2]): 1.16 µM
IC50 (MAXF401 cell line): 0.21 µM
IC50 (NCI-H460 [3]): < 0.01 µM
IC50 (MCF7): 0.04 µM
IC50 (RXF 944): 0.03 µM
IC50 (LXFL 529): 1.62 µM
IC50 [4]: 0.26 µM

IC50 (Tubulin [1]): 1.2 µM
IC50 (Sus scrofa): 1.2 µM
IC50 (K562): 0.07 µM
SMILES: COc1ccc(C=C2c3ccccc3C(=O)c3ccccc32)c(O)c1
